Laboratory results: ChEMBL document CHEMBL5104224, “Alkyltriphenylphosphonium turns naphthoquinoneimidazoles into potent membrane depolarizers against mycobacteria” (RSC Med Chem, 2022)
Calls of active or inactive are those of the source. The calls are words filed in the database; no cut-off is given here.

Assays:
[1] = tested on: Mycobacterium tuberculosis variant bovis; test: Inhibition of ATP synthesis in Mycobacterium bovis BCG ATCC 35734 assessed as reduction in ATP level at 4 x MIC90 incubated for 15 mins by BacTiter-Glo microbial luminescence assay; type: functional
How it was run: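 Mid-log BCG diluted to OD600 0.1 in complete 7H9 and treated at 4× MIC90. At each time point, culture mixed 1:1 with BacTiter-Glo reagent for 15 min at room temperature in the dark and luminescence read. Background (media + reagent) subtracted. ATP quantified from a calibration curve of 0.1–100 nM ATP in 7H9. Rifampicin negative control.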

[2] = tested on: Cell membrane; test: Induction of cell membrane depolarization in Mycobacterium bovis BCG ATCC 35734 assessed as loss in mitochondrial membrane potential at 4 x MIC90 incubated for 24 hrs by DiOC2(3) dye based fluorescence assay; type: subcellular; conditions: Mycobacterium tuberculosis variant bovis
How it was run: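 Aliquots taken at selected times and stained with DiOC2(3) (BacLight membrane potential kit). Depolarization read as a fall in red/green fluorescence ratio. CCCP 5 μM positive control, rifampicin 0.08 μM negative control.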

[3] = tested on: Cell membrane; test: Induction of cell envelope stress in Mycobacterium bovis BCG ATCC 35734 expressing piniBAC RFP at 4 x MIC90 after 24 hrs by fluorescence analysis; type: subcellular; conditions: Mycobacterium tuberculosis variant bovis
How it was run: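 Recombinant M. bovis BCG-piniBAC-RFP at OD600 0.2, incubated with compound for 24 h. Red fluorescence (Ex 587/Em 630 nm) normalized to OD600 to reflect promoter induction. INH (0.1–50 μM) positive control.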

SMILES	inhibition [1]	Activity [2]	Activity [3]
CCCCCCCCCCC[P+](c1ccccc1)(c1ccccc1)c1ccccc1	Active	Active	–
Cc1nc2c(n1CCCCCCCCCCC[P+](c1ccccc1)(c1ccccc1)c1ccccc1)C(=O)c1ccccc1C2=O	Active	Active	–
Cc1nc2c(n1CCCCCCCCC[P+](c1ccccc1)(c1ccccc1)c1ccccc1)C(=O)c1ccccc1C2=O	Active	Active	–
NNC(=O)c1ccncc1	–	–	Active
CCCCCCC[P+](c1ccccc1)(c1ccccc1)c1ccccc1	Active	Active	–
